# Laboratory results published in ChEMBL document CHEMBL5038580 (J Med Chem, 2022).
# Residues, ends and D or L forms follow the SMILES beside them.
# Key:
# SARS-CoV-2 [1] = assay: Antiviral activity against SARS-CoV-2 assessed as inhibition of viral infection in Caco-2 cells preincubated for 30 min followed by cells addition for 12 hrs and complete medium replacement and measured after 48 hrs by luciferase assay; format: functional, organism-based; details: Severe acute respiratory syndrome coronavirus 2, Caco-2
# SARS-CoV-2 [2] = assay: Antiviral activity against SARS-CoV-2 assessed as inhibition of viral infection in 293T/ACE2 cells preincubated for 30 min followed by cells addition for 12 hrs and complete medium replacement and measured after 48 hrs by luciferase assay; format: functional, organism-based; details: Severe acute respiratory syndrome coronavirus 2, 293T/ACE2
# Method in brief: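 ACE2-293T cells (10^4/well) were plated 12 h before infection. Pseudovirus was mixed with peptides serially diluted in FBS-free DMEM for 30 min at 37 °C and added to the cells. After 12 h the medium was replaced with complete medium and cells were incubated 48 h more. Luciferase activity was read.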
compound,measurement,setting,value
CC[C@H](C)[C@H](NC(C)=O)C(=O)N[C@@H](CCC(=O)O)C(=O)N[C@@H](CCC(=O)O)C(=O)N[C@H](C(=O)N[C@H](C(=O)N[C@@H](CCCCN)C(=O)N[C@@H](CCCCN)C(=O)N[C@H](C(=O)N[C@@H](Cc1c[nH]cn1)C(=O)N[C@@H](Cc1c[nH]cn1)C(=O)N[C@H](C(=O)N[C@@H](CCC(=O)O)C(=O)N[C@@H](CCCNC(=N)N)C(=O)N[C@@H](C)C(=O)N[C@H](C(=O)N[C@@H](CCC(=O)O)C(=O)N[C@@H](C)C(=O)N[C@@H](CCC(N)=O)C(=O)N[C@@H](CCC(N)=O)C(=O)N[C@@H](CCCCN)C(=O)N[C@@H](CC(C)C)C(=O)N[C@@H](CC(C)C)C(=O)N[C@@H](CCC(N)=O)C(=O)N[C@@H](CC(C)C)C(=O)N[C@H](C(=O)N[C@H](C(=O)N[C@@H](Cc1c[nH]c2ccccc12)C(=O)NCC(=O)N[C@H](C(=O)N[C@@H](CCCCN)C(=O)N[C@@H](CCC(N)=O)C(=O)N[C@@H](CC(C)C)C(=O)N[C@@H](CCC(N)=O)C(=O)N[C@@H](C)C(=O)N[C@@H](CCCNC(=N)N)C(=O)N[C@H](C(=O)N[C@@H](CC(C)C)C(N)=O)[C@@H](C)CC)[C@@H](C)CC)C(C)C)[C@@H](C)O)[C@@H](C)CC)[C@@H](C)CC)[C@@H](C)CC)C(C)C)[C@@H](C)CC (Ac-IEEIVKKIHHIERAIEAQQKLLQLTVWGIKQLQARIL-NH2),IC50,SARS-CoV-2 [1],> 20 µM
same,IC50,SARS-CoV-2 [2],> 20 µM
